# Measurements reported in ChEMBL document CHEMBL1144619, “The synthesis and biological evaluation of novel series of nitrile-containing fluoroquinolones as antibacterial agents” (Bioorg Med Chem Lett, 2007).
# Tests used:
# [1] = test system: Streptococcus pneumoniae; assay: Antibacterial activity against Streptococcus pneumoniae SV1; type: functional
# [2] = test system: Staphylococcus aureus; assay: Antibacterial activity against Staphylococcus aureus UC76; type: functional
# [3] = test system: Haemophilus influenzae; assay: Antibacterial activity against Haemophilus influenzae HI3542; type: functional; settings: HI-3542
# [4] = test system: Staphylococcus aureus; assay: Antibacterial activity against Staphylococcus aureus SA2552; type: functional
# [5] = biological target: hERG (KCNH2) (Homo sapiens, UniProt Q12809); assay: Displacement of [3H]dofetilide from human ERG at 300 uM; settings: probe [3H]dofetilide
# Sequence of hERG (KCNH2) (Q12809 whole entry): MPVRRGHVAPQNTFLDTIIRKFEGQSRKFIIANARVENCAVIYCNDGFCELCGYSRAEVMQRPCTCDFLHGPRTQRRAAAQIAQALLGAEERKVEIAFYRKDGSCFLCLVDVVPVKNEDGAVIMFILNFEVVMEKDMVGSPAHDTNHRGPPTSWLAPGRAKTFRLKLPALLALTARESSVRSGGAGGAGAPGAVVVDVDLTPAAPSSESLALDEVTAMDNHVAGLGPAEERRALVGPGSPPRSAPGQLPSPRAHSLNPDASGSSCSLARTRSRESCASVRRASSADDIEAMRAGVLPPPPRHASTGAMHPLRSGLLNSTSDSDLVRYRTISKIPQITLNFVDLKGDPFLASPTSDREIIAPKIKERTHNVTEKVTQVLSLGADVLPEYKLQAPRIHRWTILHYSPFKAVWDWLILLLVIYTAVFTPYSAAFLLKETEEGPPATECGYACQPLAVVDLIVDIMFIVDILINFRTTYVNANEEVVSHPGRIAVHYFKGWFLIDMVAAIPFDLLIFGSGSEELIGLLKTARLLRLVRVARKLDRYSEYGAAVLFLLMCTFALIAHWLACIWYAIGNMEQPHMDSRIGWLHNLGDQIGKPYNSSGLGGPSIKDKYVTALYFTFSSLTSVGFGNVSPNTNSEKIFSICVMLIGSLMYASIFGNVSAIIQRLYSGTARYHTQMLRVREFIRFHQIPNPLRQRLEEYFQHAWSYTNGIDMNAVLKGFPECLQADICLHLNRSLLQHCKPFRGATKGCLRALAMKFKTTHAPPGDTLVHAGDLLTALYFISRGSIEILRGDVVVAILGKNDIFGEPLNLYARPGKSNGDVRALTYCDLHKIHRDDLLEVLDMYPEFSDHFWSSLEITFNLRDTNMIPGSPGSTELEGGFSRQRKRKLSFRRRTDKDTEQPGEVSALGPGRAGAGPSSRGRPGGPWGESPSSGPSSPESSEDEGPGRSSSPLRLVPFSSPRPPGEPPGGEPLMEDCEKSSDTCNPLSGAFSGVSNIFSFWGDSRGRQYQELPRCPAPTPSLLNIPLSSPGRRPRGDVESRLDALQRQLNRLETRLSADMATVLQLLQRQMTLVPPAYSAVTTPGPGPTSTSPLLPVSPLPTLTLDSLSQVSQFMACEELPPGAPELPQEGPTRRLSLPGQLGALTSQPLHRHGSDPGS
# How it was run: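 Radioligand filter-binding assay measuring displacement of [3H]-dofetilide from the hERG channel, run as in a patent protocol.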
# [6] = biological target: Voltage-gated inwardly rectifying potassium channel KCNH2 (Homo sapiens, UniProt Q12809); assay: Displacement of [3H]dofetilide from human ERG by fliter binding assay
# Sequence of Voltage-gated inwardly rectifying potassium channel KCNH2 (Q12809 whole entry): as above
# [7] = test system: Streptococcus pneumoniae; assay: Antibacterial activity against fluoroquinolone resistance Streptococcus pneumoniae SP3765; type: functional
# [8] = test system: Moraxella catarrhalis; assay: Antibacterial activity against Moraxella catarrhalis BC-3531; type: functional
# [9] = test system: Rattus norvegicus; assay: AUC in rat at 1 mg/kg, iv; type: ADME, organism-based, Plasma; set-up: dose 1 mg/kg, route intravenous; settings: in vivo
# [10] = Bioavailability in rat at 5 mg/kg, po; type: ADME, organism-based; settings: in vivo
# [11] = Volume of distribution in rat at 1 mg/kg, iv; type: ADME, organism-based; set-up: dose 1 mg/kg, route intravenous; settings: in vivo, read-out: Vdss
# [12] = Cmax in rat at 5 mg/kg, po; type: ADME, organism-based; set-up: dose 5 mg/kg, route oral; settings: in vivo
# [13] = Clearance in rat at 1 mg/kg, iv; type: ADME, organism-based; set-up: dose 1 mg/kg, route intravenous; settings: in vivo
# [14] = Half life in rat at 1 mg/kg, iv; type: ADME, organism-based; set-up: dose 1 mg/kg, route intravenous; settings: in vivo
Compound,MIC [1],MIC [2],MIC [3],MIC [4],inhibition at 300 µM [5],Ki [6],MIC [7],MIC [8],AUC [9],bioavailability [10],Vd [11],Cmax [12],clearance [13],half-life [14]
COc1c(N2CC[C@@H]([C@@H](N)CC#N)C2)c(F)cc2c(=O)c(C(=O)O)cn(C3CC3)c12,0.008 µg/mL,0.001 µg/mL,0.008 µg/mL,0.002 µg/mL,29%,> 150 µM,0.125 µg/mL,0.03 µg/mL,,,,,,
Cc1c(N2CC[C@@H]([C@H](C)NCCC#N)C2)c(F)cc2c(=O)c(C(=O)O)cn(C3CC3)c12,0.008 µg/mL,0.002 µg/mL,0.03 µg/mL,0.008 µg/mL,,72 µM,0.06 µg/mL,0.015 µg/mL,,,,,,
CC1COc2c(N3CC[C@@H]([C@@H](N)CC#N)C3)c(F)cc3c(=O)c(C(=O)O)cn1c23 (stereo not given in full),0.015 µg/mL,0.008 µg/mL,0.008 µg/mL,0.06 µg/mL,22%,> 150 µM,0.125 µg/mL,0.125 µg/mL,,,,,,
CC1COc2c(N3CC[C@@H]([C@H](C)NCCC#N)C3)c(F)cc3c(=O)c(C(=O)O)cn1c23 (stereo not given in full),0.06 µg/mL,0.015 µg/mL,0.06 µg/mL,0.03 µg/mL,10%,> 150 µM,0.25 µg/mL,0.125 µg/mL,,,,,,
O=C(O)c1cn(C2CC2)c2cc(N3CCNCC3)c(F)cc2c1=O [CIPROFLOXACIN],,,0.008 µg/mL,1 µg/mL,,,16 µg/mL,0.03 µg/mL,,,,,,
Cc1c(N2CC(C)(CN)C2)c(F)cc2c(=O)c(C(=O)O)cn(C3CC3)c12,0.06 µg/mL,0.06 µg/mL,0.015 µg/mL,0.06 µg/mL,,,2 µg/mL,0.06 µg/mL,2.5 ug/hr.ml,18%,2.5 L/kg,300 ng/mL,33 mL/min/kg,1.3 h
CC1COc2c(N3CC[C@@H]([C@H](C)N)C3)c(F)cc3c(=O)c(C(=O)O)cn1c23 (stereo not given in full),0.03 µg/mL,0.015 µg/mL,0.008 µg/mL,0.125 µg/mL,35%,> 100 µM,0.25 µg/mL,0.06 µg/mL,,,,,,
CN[C@@H](CC#N)[C@@H]1CCN(c2c(F)cc3c(=O)c(C(=O)O)cn(C4CC4)c3c2OC)C1,0.06 µg/mL,0.008 µg/mL,0.03 µg/mL,0.06 µg/mL,9%,> 150 µM,0.5 µg/mL,0.06 µg/mL,4.4 ug/hr.ml,53%,1.8 L/kg,1400 ng/mL,19 mL/min/kg,2.4 h
CN[C@@H](C)[C@@H]1CCN(c2c(F)cc3c(=O)c(C(=O)O)cn(C4CC4)c3c2OC)C1 [PREMAFLOXACIN],0.008 µg/mL,0.015 µg/mL,0.015 µg/mL,0.06 µg/mL,40%,> 150 µM,0.125 µg/mL,0.06 µg/mL,,,,,,
COc1c(N2CC[C@@H](CN)C2)ccc2c(=O)c(C(=O)O)cn(C3CC3)c12,0.125 µg/mL,0.03 µg/mL,0.06 µg/mL,0.25 µg/mL,,64 µM,4 µg/mL,0.5 µg/mL,,,,,,
COc1c(N2CC[C@@H]([C@@H](N)CC#N)C2)ccc2c(=O)c(C(=O)O)cn(C3CC3)c12,0.03 µg/mL,0.008 µg/mL,0.06 µg/mL,0.06 µg/mL,30%,> 150 µM,0.5 µg/mL,0.125 µg/mL,5.2 ug/hr.ml,22%,0.5 L/kg,1400 ng/mL,16 mL/min/kg,1.8 h
CCC1(CN)CN(c2c(F)cc3c(=O)c(C(=O)O)cn(C4CC4)c3c2C)C1,0.06 µg/mL,0.015 µg/mL,0.015 µg/mL,0.03 µg/mL,,45 µM,1 µg/mL,0.125 µg/mL,,,,,,
